A selection: hits, their analogues and other compounds. The true share with any hit is near 1.3%.
FN deposit inh: inhibitors of fibronectin matrix deposition, primary screen, AH1F cells, Alexa488-fibronectin fluorescence, plate reader | AH1F fibroblasts, overnight | inhibition, % at 12.6 µM | 350,000 tested, 0.086% active | AID 743247, 2014;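 active = mean inhibition across replicates of 30% or more, regardless of how many single replicates reach that level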;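 note: positive control wells lacked labelled fibronectin entirely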
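Material: AH1F fibroblast monolayer depositing Alexa488-labelled fibronectin into matrix / Amount: 10000 AH1F cells per well / Signal: fluorescence 485/525 nm / Medium: DMEM, 2% serum / Compound: single dose, pinned / Incubation: 1 h cell adhesion before compound, then overnight fibronectin incubation / Reagent: Alexa488-FN, 24 nM final / Read-out: inhibition of fibronectin deposition signal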
RAD52 anneal inh: RAD52 DNA annealing inhibitors, primary screen, biochemical, FRET, single point, set 2; DNA repair protein RAD52 homolog (Homo sapiens), P43351; inhibition, % at 18.7 µM; 360,000 tested, 0.46% active; recombinant RAD52 DNA annealing, FRET fluorescence; AID 651710, 2012;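 active = every replicate showing at least 50% inhibition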
RAD54 inh: inhibitors of human RAD54 branch migration, primary screen, biochemical, fluorescence, single point | DNA repair and recombination protein RAD54-like (Homo sapiens), Q92698 | RAD54 Holliday junction branch migration, FAM/BHQ fluorescence | inhibition, % at 10.4 µM | 360,000 tested, 0.14% active | AID 602329, 2012;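 active = mean normalized replicate activity at least 40 and at least half of replicates scoring 40 or more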;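 note: 0% = median of neutral control wells and 100% = median of positive control wells; inhibitors cause a drop in the FAM fluorescence signal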
Target sequence (Q92698 whole entry, looked up): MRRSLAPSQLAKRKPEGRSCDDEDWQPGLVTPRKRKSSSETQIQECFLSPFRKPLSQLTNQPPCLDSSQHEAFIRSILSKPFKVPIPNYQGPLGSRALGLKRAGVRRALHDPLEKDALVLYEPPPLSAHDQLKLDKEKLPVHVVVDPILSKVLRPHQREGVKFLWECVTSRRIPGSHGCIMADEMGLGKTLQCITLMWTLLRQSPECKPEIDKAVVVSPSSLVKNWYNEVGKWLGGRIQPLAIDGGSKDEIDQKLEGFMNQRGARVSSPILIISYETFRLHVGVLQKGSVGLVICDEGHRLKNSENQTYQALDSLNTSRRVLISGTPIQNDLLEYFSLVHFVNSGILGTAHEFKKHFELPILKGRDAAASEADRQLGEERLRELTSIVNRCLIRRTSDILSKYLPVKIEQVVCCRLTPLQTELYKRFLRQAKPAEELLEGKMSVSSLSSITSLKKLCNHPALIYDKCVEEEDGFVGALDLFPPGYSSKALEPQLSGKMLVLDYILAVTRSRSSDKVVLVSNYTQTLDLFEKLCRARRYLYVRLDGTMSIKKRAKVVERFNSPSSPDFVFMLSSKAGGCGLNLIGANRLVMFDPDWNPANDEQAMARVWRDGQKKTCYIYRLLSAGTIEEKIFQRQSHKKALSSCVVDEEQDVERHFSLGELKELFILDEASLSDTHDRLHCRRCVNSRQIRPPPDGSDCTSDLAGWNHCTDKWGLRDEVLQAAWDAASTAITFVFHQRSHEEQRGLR
PAX8 reporter: inhibitors of PAX8-driven TPO luciferase reporter, primary screen, RMG-I cells, single concentration. SteadyGlo, 24 h. inhibition, % at 12.6 µM. 360,000 tested, 1.2% active. AID 652154, 2013;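 active = mean replicate inhibition at least 60% with every replicate also reaching 60%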;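 note: luciferase light reporting Pax8 driven TPO promoter activity; plate controls were median of neutral control wells for no effect and mitoxantrone controls for full effect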
* hit, by the source's call; i = inactive; nt = no result given; ! = repeats disagree.

SMILES	FN deposit inh	RAD52 anneal inh	RAD54 inh	PAX8 reporter
COc1ccc2c3c(n(C)c2c1)[C@H](CO)N(C(=O)C1CCC1)CC31CCN(Cc2cccc(F)c2)CC1	nt	9.0	nt	60.4*
C[C@H]1CCCCO[C@H](CN(C)S(=O)(=O)c2cccs2)[C@@H](C)CN([C@@H](C)CO)C(=O)c2cc(NS(=O)(=O)c3cn(C)cn3)ccc2O1	-15.6	59.1*	-1.9	11.1
Cc1ccc(S(=O)(=O)Nc2ccc3c(c2)C(=O)N([C@H](C)CO)C[C@H](C)[C@H](CN(C)C)OCCCC[C@@H](C)O3)cc1	3.8	nt	nt	-17.0
N#C[C@@H]1[C@@H](c2ccc(C#Cc3ccccc3F)cc2)[C@H](CO)N1C(=O)C1CCCCC1	-13.0	-48.3	3.2	81.5*
Cc1ccc(-c2ccc(C3[C@H]4CNC[C@@H]3N4C(=O)Nc3ccc(F)cc3)cc2)cc1 (some centres undefined)	-7.5	48.9	nt	-17.9
COc1ccc(C(=O)C2CCCN(C(=O)c3ccc(C(C)=O)s3)C2)c(C)c1 (centres undefined)	-1.8	-8.3	-0.7	4.7
COc1cccc(NC(=O)Nc2ccc3c(c2)C(=O)N(C)C[C@@H](OC)[C@H](C)CN(CC2CC2)[C@@H](C)CO3)c1	3.8	64.4*	2.5	-15.8
Cn1cccc1-c1cc(C(=O)N/N=C/c2ccccc2Cl)[nH]n1	8.7	-14.6	1.4	-188.0
C[C@H]1CCCCO[C@@H](CN(C)Cc2ccc(C(F)(F)F)cc2)[C@@H](C)CN([C@@H](C)CO)C(=O)c2cc(NS(=O)(=O)c3cccs3)ccc2O1	nt	-29.1	-3.8	96.4*
Nc1ccc(S(N)(=O)=O)cc1N	-7.7	-92.4	26.6	-8.3
COC(=O)c1cc(NC(=O)Cc2ccccc2[N+](=O)[O-])cc(C(=O)OC)c1	nt	nt	-2.5	nt
COc1ccc2nc(C)cc(Sc3nc4ccccc4s3)c2c1	nt	-14.0	6.2	69.0*
C[C@@H]1CN([C@H](C)CO)C(=O)Cc2cc(NC(=O)Nc3ccc(F)cc3)ccc2O[C@H]1CN(C)C(=O)Nc1ccc(C(F)(F)F)cc1	nt	nt	0.3	80.4*
COc1ccc(NC(=O)Nc2ccc3c(c2)C(=O)N([C@H](C)CO)C[C@@H](C)[C@@H](CN(C)Cc2ccc(C(F)(F)F)cc2)OCCCC[C@@H](C)O3)cc1	6.3	5.5	-13.1	44.2
O=C1C(Cl)=C(Nc2ccc3cn[nH]c3c2)C(=O)c2ccccc21	71.0*	-7.9	0.5	81.0*
Cn1cnc([N+](=O)[O-])c1S(=O)(=O)Oc1cccc2ccccc12	-1.5	6.4	-4.8	79.7*
COc1ccc(CN(C)C[C@@H]2Oc3ccc(NC(=O)NC4CCCCC4)cc3C(=O)N([C@@H](C)CO)C[C@H]2C)cc1	nt	5.7	63.5*	-8.7
COc1ccc(S(=O)(=O)N(C)C[C@H]2Oc3c(NC(=O)Nc4ccc(C(F)(F)F)cc4)cccc3C(=O)N([C@@H](C)CO)C[C@H]2C)cc1	-5.2	-8.0	-0.1	105.8*
COC(=O)c1c(NC(=O)C(Cl)Cl)sc2c1C(C(=O)OC)CC2 (centres undefined)	17.8	-13.6	nt	63.7*
C[C@H]1CCCCO[C@H](CN(C)S(=O)(=O)c2ccccc2)[C@@H](C)CN([C@@H](C)CO)C(=O)c2cc(NC(=O)c3ccccc3)ccc2O1	9.7	-58.9	-8.1	-25.1
CC(C)NC(=O)c1csc([C@@H]2O[C@H](CO)[C@H](O)[C@H](O)[C@H]2O)n1	-2.8	-9.5	6.5	-0.1
O=C1CCC2c3ccc4ccccc4c3CCN12 (centres undefined)	30.4*	nt	3.7	nt
CN(C)CCCN1c2ccc(O)cc2Sc2ccc(Cl)cc21	5.2	48.6	28.1	9.5
C=C1C(=O)[C@]23C[C@H]1CCC2[C@]1(C)CCC[C@@](C)(C(=O)O)C1C[C@@H]3O (some centres undefined)	6.4	-6.9	2.5	117.2*
C=CC[C@@H](CC(=O)N(CCO)Cc1ccccc1)C(=O)N[C@H](COC(=O)[C@@H](CC=C)Cc1ccc(F)cc1)Cc1c[nH]c2ccccc12	-10.4	-7.7	-1.0	36.8
SMILES	FN deposit inh	RAD52 anneal inh	RAD54 inh	PAX8 reporter
COc1cccc2c1C(=O)c1c(O)c3c(c(O)c1C2=O)CC(O)(C(C)=O)CC3OC1CC(N(C)C)C(O)C(C)O1 (centres undefined)	15.3	i	nt	103.0*
Cn1c(N)c(C(=O)COC(=O)CCOc2ccc(C(C)(C)C)cc2)c(=O)n(C)c1=O	nt	-3.8	nt	-9.6
CN(C)CC#Cc1ccc([C@H]2[C@@H](CO)N3CCCCN(CC4CCOCC4)C[C@H]23)cc1	nt	62.3*	-7.8	12.3
C=CCC[C@@H](Cc1ccc(F)cc1)C(=O)OC[C@H](Cc1c[nH]c2ccccc12)NC(=O)[C@@H](CC=C)CC(=O)N[C@@H](CO)Cc1ccccc1	2.7	-2.6	-3.1	55.7
Cc1ccc(-n2nc3c(N4CCC(C(=O)NCc5ccccc5C)CC4)nnc(C)c3c2C)cc1	nt	nt	-7.5	nt
C[C@@H]1CN([C@@H](C)CO)C(=O)c2cc(NC(=O)Nc3ccc(C(F)(F)F)cc3)ccc2O[C@@H](C)CCCCO[C@H]1CN(C)Cc1ccc(Cl)c(Cl)c1	nt	-10.0	-9.2	92.9*
C[C@H](CO)N1C[C@H](C)[C@@H](CN(C)S(=O)(=O)c2ccc(F)cc2)OCCCC[C@H](C)Oc2ccc(NS(=O)(=O)c3ccc(Cl)cc3)cc2C1=O	7.9	5.2	-2.6	90.0*
CCOC(=O)Cn1c(COc2ccccc2OC)[n+](C)c2ccccc21	0.7	5.4	-2.2	-29.4
O=C(COc1ccc(Cl)cc1)NNC(=O)c1ccc(=O)[nH]c1	3.8	-12.8	-0.4	-5.9
CC#CC[N+](C)(C)CCCCCCCCCCCC	8.5	29.2	9.0	82.6*
CCC(Sc1nc2c(cnn2-c2ccccc2)c(=O)[nH]1)C(=O)OC (centres undefined)	1.3	-1.2	13.1	-4.6
Cn1ncc2c(O/N=C(\N)c3ccc(C(F)(F)F)cc3)ncnc21	-9.6	0.7	2.2	91.5*
C[C@@H]1CN([C@H](C)CO)C(=O)c2cc(NS(=O)(=O)c3ccc(F)cc3)ccc2O[C@@H]1CN(C)Cc1ccc(C(F)(F)F)cc1	nt	12.9	-0.3	115.1*
C[C@H]1CN([C@@H](C)CO)C(=O)Cc2cc(NC(=O)NC3CCCCC3)ccc2O[C@@H]1CN(C)S(=O)(=O)c1ccc(F)cc1	nt	1.5	-8.3	-1.8
CCCCNc1ccc2c(c1)OC[C@@H](Cc1ccccc1)NS2(=O)=O	2.8	-25.4	nt	9.4
COc1ccc(C(=O)NC2CCCCCC2)cc1S(=O)(=O)N1CCCc2ccccc21	nt	nt	1.1	nt
Cc1ccc(S(=O)(=O)N(C)C[C@@H]2Oc3cc(C#Cc4ccncc4)ccc3S(=O)(=O)N([C@H](C)CO)C[C@@H]2C)cc1	1.6	nt	nt	77.9*

High-throughput results deposited in PubChem by Broad Institute.
